# Source: ChEMBL document CHEMBL3627695, “1-Benzyl-2-methyl-3-indolylmethylene barbituric acid derivatives: Anti-cancer agents that target nucleophosmin 1 (NPM1)” (Bioorg Med Chem, 2015)
# Tests used:
# CCRF-CEM = assay: Anticancer activity against human CCRF-CEM cells after 48 hrs by sulforhodamine B assay; format: functional
# Procedure, shortened: (§1)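 NCI-60 human tumour cell line panel. Compounds dissolved in DMSO/H2O and tested at five 10-fold dilutions (10⁻⁴ M to 10⁻⁸ M) for 48 hr. GI50 is the molar concentration giving 50% reduction in net cell growth relative to cell numbers on day 0.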
# HL-60(TB) = assay: Anticancer activity against human HL-60(TB) cells after 48 hrs by sulforhodamine B assay; format: functional; details: HL-60, 48 h; procedure, shortened: as §1
# K562 = assay: Anticancer activity against human K562 cells after 48 hrs by sulforhodamine B assay; format: functional; details: K562, 48 h; procedure, shortened: as §1
# [1] = Anticancer activity against human MOLT4 cells after 48 hrs by sulforhodamine B assay; format: functional; details: MOLT-4, 48 h; procedure, shortened: as §1
# [2] = Anticancer activity against human RPMI8226 cells after 48 hrs by sulforhodamine B assay; format: functional; details: RPMI-8226, 48 h; procedure, shortened: as §1
# SR = assay: Anticancer activity against human SR cells after 48 hrs by sulforhodamine B assay; format: functional
# Procedure, shortened: (§2)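 NCI-60 panel protocol. Compounds were dissolved in DMSO/H2O and tested at five 10-fold concentrations (10⁻⁴ to 10⁻⁸ M) with 48 hr incubation. GI50 is the molar concentration giving a 50% reduction in net cell growth relative to cell numbers on day 0.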
# A549 = assay: Anticancer activity against human A549/ATCC cells after 48 hrs by sulforhodamine B assay; format: functional; details: A549, 48 h; procedure, shortened: as §1
# HOP-62 = assay: Anticancer activity against human HOP62 cells after 48 hrs by sulforhodamine B assay; format: functional; details: HOP-62, 48 h; procedure, shortened: as §1
# [3] = Anticancer activity against human HOP92 cells after 48 hrs by sulforhodamine B assay; format: functional; details: HOP-92, 48 h; procedure, shortened: as §1
# NCI-H226 = assay: Anticancer activity against human NCI-H226 cells after 48 hrs by sulforhodamine B assay; format: functional; details: NCI-H226, 48 h; procedure, shortened: as §1
# NCI-H322M = assay: Anticancer activity against human NCI-H322M cells after 48 hrs by sulforhodamine B assay; format: functional; procedure, shortened: as §1
# NCI-H460 = assay: Anticancer activity against human NCI-H460 cells after 48 hrs by sulforhodamine B assay; format: functional; details: NCI-H460, 48 h; procedure, shortened: as §1
# NCI-H522 = assay: Anticancer activity against human NCI-H522 cells after 48 hrs by sulforhodamine B assay; format: functional; details: NCI-H522, 48 h; procedure, shortened: as §1
# [4] = Anticancer activity against human COLO205 cells after 48 hrs by sulforhodamine B assay; format: functional; details: COLO 205, 48 h; procedure, shortened: as §1
# [5] = Anticancer activity against human HCC2998 cells after 48 hrs by sulforhodamine B assay; format: functional; details: HCC 2998, 48 h; procedure, shortened: as §1
# HCT-116 = assay: Anticancer activity against human HCT116 cells after 48 hrs by sulforhodamine B assay; format: functional; details: HCT-116, 48 h; procedure, shortened: as §1
# HCT-15 = assay: Anticancer activity against human HCT15 cells after 48 hrs by sulforhodamine B assay; format: functional; details: HCT-15, 48 h; procedure, shortened: as §1
# HT-29 = assay: Anticancer activity against human HT-29 cells after 48 hrs by sulforhodamine B assay; format: functional; details: HT-29, 48 h; procedure, shortened: as §1
# KM12 = assay: Anticancer activity against human KM12 cells after 48 hrs by sulforhodamine B assay; format: functional; details: KM12, 48 h; procedure, shortened: as §1
# SW-620 = assay: Anticancer activity against human SW620 cells after 48 hrs by sulforhodamine B assay; format: functional; details: SW-620, 48 h; procedure, shortened: as §2
# SF-268 = assay: Anticancer activity against human SF268 cells after 48 hrs by sulforhodamine B assay; format: functional; details: SF-268, 48 h; procedure, shortened: as §1
# [6] = Anticancer activity against human SF295 cells after 48 hrs by sulforhodamine B assay; format: functional; details: SF-295, 48 h; procedure, shortened: as §1
# [7] = Anticancer activity against human SF539 cells after 48 hrs by sulforhodamine B assay; format: functional; details: SF-539, 48 h; procedure, shortened: as §1
# SNB-19 = assay: Anticancer activity against human SNB19 cells after 48 hrs by sulforhodamine B assay; format: functional; details: SNB-19, 48 h; procedure, shortened: as §1
# SNB-75 = assay: Anticancer activity against human SNB75 cells after 48 hrs by sulforhodamine B assay; format: functional; details: SNB-75, 48 h; procedure, shortened: as §1
# U-251 = assay: Anticancer activity against human U251 cells after 48 hrs by sulforhodamine B assay; format: functional; details: U-251, 48 h; procedure, shortened: as §2
# [8] = Anticancer activity against human LOXIMVI cells after 48 hrs by sulforhodamine B assay; format: functional; details: LOX IMVI; procedure, shortened: as §1
# Malme-3M = assay: Anticancer activity against human MALME-3M cells after 48 hrs by sulforhodamine B assay; format: functional; procedure, shortened: as §1
# M14 = assay: Anticancer activity against human M14 cells after 48 hrs by sulforhodamine B assay; format: functional; details: M14, 48 h; procedure, shortened: as §1
# MDA-MB-435 = assay: Anticancer activity against human MDA-MB-435 cells after 48 hrs by sulforhodamine B assay; format: functional; details: MDA-MB-435, 48 h; procedure, shortened: as §1
# SK-MEL-2 = assay: Anticancer activity against human SK-MEL-2 cells after 48 hrs by sulforhodamine B assay; format: functional; details: SK-MEL-2, 48 h; procedure, shortened: as §1
# SK-MEL-28 = assay: Anticancer activity against human SK-MEL-28 cells after 48 hrs by sulforhodamine B assay; format: functional; details: SK-MEL-28, 48 h; procedure, shortened: as §1
# SK-MEL-5 = assay: Anticancer activity against human SK-MEL-5 cells after 48 hrs by sulforhodamine B assay; format: functional; details: SK-MEL-5, 48 h; procedure, shortened: as §1
# UACC-257 = assay: Anticancer activity against human UACC257 cells after 48 hrs by sulforhodamine B assay; format: functional; details: UACC-257, 48 h; procedure, shortened: as §2
# IGROV-1 = assay: Anticancer activity against human IGROV1 cells after 48 hrs by sulforhodamine B assay; format: functional; details: IGROV-1, 48 h; procedure, shortened: as §1
# OVCAR-3 = assay: Anticancer activity against human OVCAR3 cells after 48 hrs by sulforhodamine B assay; format: functional; details: OVCAR-3, 48 h; procedure, shortened: as §1
# OVCAR-4 = assay: Anticancer activity against human OVCAR4 cells after 48 hrs by sulforhodamine B assay; format: functional; details: OVCAR-4, 48 h; procedure, shortened: as §1
# OVCAR-5 = assay: Anticancer activity against human OVCAR5 cells after 48 hrs by sulforhodamine B assay; format: functional; details: OVCAR-5, 48 h; procedure, shortened: as §1
# OVCAR-8 = assay: Anticancer activity against human OVCAR8 cells after 48 hrs by sulforhodamine B assay; format: functional; details: OVCAR-8, 48 h; procedure, shortened: as §1
# [9] = Anticancer activity against human NCI-ADR-RES cells after 48 hrs by sulforhodamine B assay; format: functional; procedure, shortened: as §1
# SK-OV-3 = assay: Anticancer activity against human SKOV3 cells after 48 hrs by sulforhodamine B assay; format: functional; details: SK-OV-3, 48 h; procedure, shortened: as §1
# 786-0 = assay: Anticancer activity against human 786-0 cells after 48 hrs by sulforhodamine B assay; format: functional; details: 786-0, 48 h; procedure, shortened: as §1
# A498 = assay: Anticancer activity against human A498 cells after 48 hrs by sulforhodamine B assay; format: functional; details: A498, 48 h; procedure, shortened: as §1
# ACHN = assay: Anticancer activity against human ACHN cells after 48 hrs by sulforhodamine B assay; format: functional; procedure, shortened: as §1
# CAKI-1 = assay: Anticancer activity against human Caki1 cells after 48 hrs by sulforhodamine B assay; format: functional; details: CAKI-1, 48 h; procedure, shortened: as §1
# [10] = Anticancer activity against human RXF393 cells after 48 hrs by sulforhodamine B assay; format: functional; details: RXF 393, 48 h; procedure, shortened: as §1
# SN12C = assay: Anticancer activity against human SN12C cells after 48 hrs by sulforhodamine B assay; format: functional; procedure, shortened: as §1
# TK-10 = assay: Anticancer activity against human TK10 cells after 48 hrs by sulforhodamine B assay; format: functional; details: TK-10, 48 h; procedure, shortened: as §2
# UO-31 = assay: Anticancer activity against human UO31 cells after 48 hrs by sulforhodamine B assay; format: functional; details: UO-31, 48 h; procedure, shortened: as §2
# DU-145 = assay: Anticancer activity against human DU145 cells after 48 hrs by sulforhodamine B assay; format: functional; details: DU-145, 48 h; procedure, shortened: as §1
# MCF7 = assay: Anticancer activity against human MCF7 cells after 48 hrs by sulforhodamine B assay; format: functional; details: MCF7, 48 h; procedure, shortened: as §1
# MDA-MB-231 = assay: Anticancer activity against human MDA-MB-231 cells after 48 hrs by sulforhodamine B assay; format: functional; details: MDA-MB-231, 48 h; procedure, shortened: as §1
# [11] = Anticancer activity against human Hs 578T cells after 48 hrs by sulforhodamine B assay; format: functional; procedure, shortened: as §1
# BT-549 = assay: Anticancer activity against human BT549 cells after 48 hrs by sulforhodamine B assay; format: functional; details: BT-549, 48 h; procedure, shortened: as §1
# T47D = assay: Anticancer activity against human T47D cells after 48 hrs by sulforhodamine B assay; format: functional; procedure, shortened: as §2
# MDA-MB-468 = assay: Anticancer activity against human MDA-MB-468 cells after 48 hrs by sulforhodamine B assay; format: functional; details: MDA-MB-468, 48 h; procedure, shortened: as §1
# [12] = (§3) Anticancer activity against human OCI-AML3 cells expressing mutant NPM1 assessed as apoptosis for 48 hrs by annexin-V and TO-PRO3 staining based flow cytometry; format: functional, cell-based; details: OCI-AML-3, 48 h
# Procedure, shortened: (§4)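 OCI-AML3 cells (NPM1c+) in logarithmic growth, passaged 2–3 times weekly. Cells were exposed to the indicated compound concentrations for 48 hr, then stained with annexin V and TO-PRO 3. Percent apoptotic cells was read by flow cytometry. AP50 is the concentration at which 50% of cells undergo apoptosis.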
# OCI-AML-3 = assay: as §3; format: functional, cell-based; procedure, shortened: as §4
smiles,measurement,setting,value
COC(=O)c1ccc(Cn2c(C)c(C=C3C(=O)NC(=S)NC3=O)c3ccccc32)cc1,GI50,CCRF-CEM,340 nM
same,GI50,HL-60(TB),220 nM
same,GI50,K562,270 nM
same,GI50,[1],350 nM
same,GI50,[2],310 nM
same,GI50,SR,320 nM
same,GI50,A549,1360 nM
same,GI50,HOP-62,390 nM
same,GI50,[3],250 nM
same,GI50,NCI-H226,410 nM
same,GI50,NCI-H322M,530 nM
same,GI50,NCI-H460,330 nM
same,GI50,NCI-H522,250 nM
same,GI50,[4],200 nM
same,GI50,[5],400 nM
same,GI50,HCT-116,260 nM
same,GI50,HCT-15,330 nM
same,GI50,HT-29,310 nM
same,GI50,KM12,310 nM
same,GI50,SW-620,400 nM
same,GI50,SF-268,420 nM
same,GI50,[6],350 nM
same,GI50,[7],220 nM
same,GI50,SNB-19,1050 nM
same,GI50,SNB-75,460 nM
same,GI50,U-251,320 nM
same,GI50,[8],320 nM
same,GI50,Malme-3M,1480 nM
same,GI50,M14,330 nM
same,GI50,MDA-MB-435,220 nM
same,GI50,SK-MEL-2,1120 nM
same,GI50,SK-MEL-28,1050 nM
same,GI50,SK-MEL-5,1130 nM
same,GI50,UACC-257,800 nM
same,GI50,IGROV-1,510 nM
same,GI50,OVCAR-3,300 nM
same,GI50,OVCAR-4,460 nM
same,GI50,OVCAR-5,420 nM
same,GI50,OVCAR-8,320 nM
same,GI50,[9],350 nM
same,GI50,SK-OV-3,450 nM
same,GI50,786-0,320 nM
same,GI50,A498,190 nM
same,GI50,ACHN,510 nM
same,GI50,CAKI-1,500 nM
same,GI50,[10],300 nM
same,GI50,SN12C,410 nM
same,GI50,TK-10,310 nM
same,GI50,UO-31,410 nM
same,GI50,DU-145,340 nM
same,GI50,MCF7,400 nM
same,GI50,MDA-MB-231,380 nM
same,GI50,[11],220 nM
same,GI50,BT-549,310 nM
same,GI50,T47D,1860 nM
same,GI50,MDA-MB-468,340 nM
same,AC50,[12],1750 nM
same,Activity,OCI-AML-3,Dose-dependent effect
